Data reported in publication PMC10918659 (ACS Omega, 2024).
Read-outs that look alike come from different tables or passages of the source.

Experiments:
[1] = Serum biochemical parameters during NNK lung cancer induction; type: in vivo, Sprague-Dawley rats
In short: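 NNK was given to Sprague-Dawley rats (200–250 g) as […]. Tail-vein blood was clotted 30 min at RT, spun 20 min at 1200 rpm, and serum stored at −80 °C. TBARS: TCA/TBA/HCl at 95 °C for 15 min, […]. SOD: epinephrine in carbonate buffer pH 9.2, A295, reported as units/mg protein.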

Pharmacokinetic study = type: in vivo, Sprague-Dawley rats; conditions: for Cmax / MRT / Tmax / half-life: Sprague-Dawley, rat, inhaled or intranasal, 3.5 mg/kg; for Frel: relative to silibinin solution; for AUCtotal / CL: silibinin 3.5 mg/kg, NPs 2.5 mg/kg by microspray aerosolizer
[2] = cited from earlier work
Toxicity experiment = type: in vivo, Sprague-Dawley rats; conditions: daily for 2 weeks; SB 3.5 mg/kg, NPs 2.5 mg/kg
In short: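 Sprague-Dawley rats, n = 6 per group, were dosed daily for 2 weeks with free test compound (3.5 mg/kg), folate-conjugated nanoparticles (2.5 mg/kg), or saline via the caudal vein. Food and water were given freely. After 2 weeks, rats were sacrificed and lungs, liver, kidneys and spleen were weighed. Body-weight gain was recorded, and the organ index (mg/g) was calculated from organ weights.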

For `CN(CCCC(=O)c1cccnc1)N=O` [NNK, 4-(methylnitrosamino)-1-(3-pyridyl)-1-butanone], which “increase of MDA content in sera vs control” value (“increase of MDA content” for short) ([1]; 2 months) is on record?
The value was 4.21%.

What about the “reduction of SOD activity vs control” value ([1]; 2 months) of the same molecule?
Its value is 10.437%.

What about the “increase of MDA content” value ([1]; 3 months) of the same molecule?
Its value is 21.4%.

What about the “reduction of SOD activity vs control” value ([1]; 3 months) of the same molecule?
Its value is 29.16%.

And the “increase of MDA content” value ([1]; 4 months)?
The value was 35.16%.

What about the “reduction of SOD activity vs control” value ([1]; 4 months) of the same molecule?
Its value is 45.21%.

For `COc1cc(C2Oc3cc([C@H]4Oc5cc(O)cc(O)c5C(=O)[C@@H]4O)ccc3OC2CO)ccc1O` (stereo partly drawn) [silibinin], which Cmax (Pharmacokinetic study; lung) is on record?
Its Cmax is 32.5 ± 25.9 µg/mL.

And the MRT (Pharmacokinetic study; lung)?
The MRT was 3.88 ± 0.87 h.

And the Tmax (Pharmacokinetic study; lung)?
Its Tmax is 1 ± 2.21 h.

What about the half-life (Pharmacokinetic study; lung) of the same molecule?
The half-life was 4.3 ± 0.58 h.

And the Cmax (Pharmacokinetic study; plasma)?
The Cmax was 23.6 ± 13.2 µg/mL.

What about the MRT (Pharmacokinetic study; plasma) of the same molecule?
The MRT was 4.25 ± 1.05 h.

What about the Tmax (Pharmacokinetic study; plasma) of the same molecule?
Its Tmax is 1 ± 2.21 h.

What about the half-life (Pharmacokinetic study; plasma) of the same molecule?
The half-life was 8.9 ± 1.25 h.

What about the Frel (Pharmacokinetic study; lung kinetics) of the same molecule?
The Frel was 1.

What about the AUCtotal (Pharmacokinetic study; lung kinetics) of the same molecule?
Its AUCtotal is 745.2 ± 102.5 µg·h/mL.

And the CL (Pharmacokinetic study; lung kinetics)?
Its CL is 0.57 ± 1.02 h⁻¹.

What about the “time to reach peak” value (Pharmacokinetic study; lungs) of the same molecule?
Its value is 1 h.

What about the “time to reach peak” value (Pharmacokinetic study; plasma) of the same molecule?
Its value is 1 h.

And the Frel (Pharmacokinetic study; plasma kinetics)?
The Frel was 1.

What about the AUCtotal (Pharmacokinetic study; plasma kinetics) of the same molecule?
Its AUCtotal is 978.5 ± 118.52 µg·h/mL.

And the CL (Pharmacokinetic study; plasma kinetics)?
Its CL is 0.87 ± 0.89 h⁻¹.

What about the Tmax ([2]; after oral administration) of the same molecule?
Its Tmax is 2 to 4 h.

What about the half-life ([2]; after oral administration) of the same molecule?
Its half-life is 6 h.

What about the “oral rate of absorption” value ([2]; conventional silibinin) of the same molecule?
Its value is 23–47%.

What about the increment in weight (Toxicity experiment) of the same molecule?
Its increment in weight is 29.85 ± 3.21 g.

And the kidney organ index (Toxicity experiment)?
The kidney organ index was 3.78 mg/g.

And the liver organ index (Toxicity experiment)?
The liver organ index was 39.52 mg/g.

What about the lung organ index (Toxicity experiment) of the same molecule?
The lung organ index was 6.27 mg/g.

What about the spleen organ index (Toxicity experiment) of the same molecule?
Its spleen organ index is 7.42 mg/g.
